Measured values from PubChem BioAssay AID463184 (Molecular Libraries Program, Specialized Chemistry Center, …, 2010).
Calls of active or inactive are those of the source.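 The calls were made as follows: active = IC50 of 10 microM or lower; inactive = the rest.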

target: Transitional endoplasmic reticulum ATPase (Homo sapiens) (UniProt P55072); assay: inhibition of purified VCP ATP hydrolysis – biochemical, dose response (AID 463184); settings: purified p97 ATPase, Kinase-Glo luminescence
Procedure, shortened: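 system = human p97 ATPase | also added = ATP substrate (500 µM stock) | incubation = 10 min room-temperature compound preincubation, 30 min 37 °C reaction | detection = Kinase-Glo Plus luminescence | evaluation = IC50 from percent remaining activity fit | controls = DMSO wells and no-enzyme wells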

Chain of Transitional endoplasmic reticulum ATPase (Homo sapiens) (P55072 whole entry, looked up): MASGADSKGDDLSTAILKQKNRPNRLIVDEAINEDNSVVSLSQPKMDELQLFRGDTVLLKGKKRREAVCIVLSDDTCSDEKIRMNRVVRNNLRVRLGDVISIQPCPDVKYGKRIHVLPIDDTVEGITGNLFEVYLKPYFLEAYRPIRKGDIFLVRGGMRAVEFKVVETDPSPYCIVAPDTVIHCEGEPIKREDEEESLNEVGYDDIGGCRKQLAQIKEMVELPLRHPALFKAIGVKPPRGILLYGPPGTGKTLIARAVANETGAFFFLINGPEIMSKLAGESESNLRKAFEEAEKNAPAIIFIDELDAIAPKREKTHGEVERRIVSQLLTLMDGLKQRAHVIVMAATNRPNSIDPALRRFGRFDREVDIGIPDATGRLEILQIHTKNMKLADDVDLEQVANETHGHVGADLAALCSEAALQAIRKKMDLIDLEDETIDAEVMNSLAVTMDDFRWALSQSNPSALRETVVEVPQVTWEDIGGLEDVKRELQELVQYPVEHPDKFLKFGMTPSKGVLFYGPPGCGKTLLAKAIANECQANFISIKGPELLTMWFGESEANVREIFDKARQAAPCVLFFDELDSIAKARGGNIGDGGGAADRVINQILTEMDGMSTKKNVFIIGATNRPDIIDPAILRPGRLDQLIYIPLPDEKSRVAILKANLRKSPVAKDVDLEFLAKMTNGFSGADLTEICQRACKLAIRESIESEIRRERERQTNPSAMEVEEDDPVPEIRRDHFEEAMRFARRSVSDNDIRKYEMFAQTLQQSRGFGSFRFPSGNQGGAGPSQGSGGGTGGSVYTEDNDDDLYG

Row | Compound | IC50
1 | Clc1cccc(CNc2nc(NCc3ccccc3)c3ccccc3n2)c1 | 2.7 µM
2 | COc1ccc(CNc2nc(NCc3ccccc3)c3ccccc3n2)cc1 | 3 µM
3 | Clc1ccc(CNc2nc(NCc3ccccc3)c3ccccc3n2)cc1Cl | 3 µM
4 | Cc1ccc(CNc2nc(NCc3ccccc3)c3ccccc3n2)cc1 | 3 µM
5 | Brc1ccccc1CNc1nc(NCc2ccccc2)c2ccccc2n1 | 2 µM
6 | Fc1cccc(CNc2nc(NCc3ccccc3)c3ccccc3n2)c1 | 3.1 µM
7 | Cc1c(Cl)cccc1Nc1nc(N)nc(CCl)n1 | inactive
8 | COc1ccccc1CNc1nc(NCc2ccccc2)c2ccccc2n1 | 3.6 µM
9 | Cc1cccc(CNc2nc(NCc3ccccc3)c3ccccc3n2)c1 | 2.3 µM
10 | Cc1ccccc1CNc1nc(NCc2ccccc2)c2ccccc2n1 | 2.7 µM
11 | Nc1nc(CCl)nc(Nc2ccc(Cl)c(Cl)c2)n1 | inactive
12 | CCc1nc2ccccc2n1CC(=O)OC/C(O)=C(/C#N)c1nc2ccccc2[nH]1 | inactive
13 | Fc1ccc(CNc2nc(NCc3ccccc3)c3ccccc3n2)cc1 | 2.6 µM
14 | Brc1cccc(CNc2nc(NCc3ccccc3)c3ccccc3n2)c1 | 3.7 µM

Next, values leading:

Row | IC50 | Compound
15 | inactive | CC(C)c1ccc(Nc2nc(N)nc(CCl)n2)cc1
16 | inactive | N#C/C(=C(\O)COC(=O)C1COc2ccccc2O1)c1nc2ccccc2[nH]1 (stereo not drawn)
17 | 3.1 µM | Clc1ccc(CNc2nc(NCc3ccccc3)c3ccccc3n2)cc1
18 | 4.5 µM | COc1cccc(CNc2nc(NCc3ccccc3)c3ccccc3n2)c1
19 | 10 µM | N#C/C(=C(\O)COC(=O)CCC(=O)c1ccc2c(c1)OCCO2)c1nc2ccccc2[nH]1
20 | inactive | Nc1nc(CCl)nc(Nc2ccc(Oc3ccccc3)cc2)n1
21 | inactive | Nc1nc(CCl)nc(N(c2ccccc2)c2ccccc2)n1
22 | 4.3 µM | Brc1ccc(CNc2nc(NCc3ccccc3)c3ccccc3n2)cc1
23 | 1.6 µM | c1ccc(CNc2nc(NCc3ccccc3)c3ccccc3n2)cc1
24 | 2.9 µM | Fc1ccccc1CNc1nc(NCc2ccccc2)c2ccccc2n1
25 | 4.7 µM | FC(F)(F)c1cc(CNc2nc(NCc3ccccc3)c3ccccc3n2)ccc1Cl
26 | 2.6 µM | FC(F)(F)c1ccc(CNc2nc(NCc3ccccc3)c3ccccc3n2)cc1
27 | inactive | N#C/C(=C(\O)COC(=O)CNc1ccc(C(F)(F)F)cc1[N+](=O)[O-])c1nc2ccccc2[nH]1
28 | 5.3 µM | Clc1ccccc1CNc1nc(NCc2ccccc2)c2ccccc2n1
